Results from ChEMBL document CHEMBL1275429, “Pharmacodynamic characterization of ceftobiprole in experimental pneumonia caused by phenotypically diverse Staphylococcus aureus strains” (Antimicrob Agents Chemother, 2008).
In brackets after ≈: the same amount, converted by molar mass.

Key:
Staphylococcus aureus [1] = assay: Antimicrobial activity against methicillin-susceptible Staphylococcus aureus 29213 infected in BALB/cAnNCr mouse assessed as decrease in bacterial density in lungs at 1 to 25 mg/kg, sc administered as 1 to 5 times/day after 24 hrs […] relative to control; type: functional; conditions: route subcutaneous
In short: (§1)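 Female BALB/cAnNCr mice (7–9 weeks) were made neutropenic with cyclophosphamide i.p. at 250 mg/kg on day −4 and 100 mg/kg on day −1. Under isoflurane, mice received an oral inoculum in 3% mucin/saline, with nostrils blocked until aspiration. Drug (1–25 mg/kg s.c., once to five times daily, water vehicle) or sham started 6 h post-inoculation. Lungs were harvested at 24 h, homogenized and plated on blood and Columbia agar at 35°C. Mean log10 CFU/ml was compared with the 0-h untreated baseline; 5 mice per group.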

[2] = fT>MIC required for stasis inhibition of hospital acquired methicillin-resistant Staphylococcus aureus 56 infection in neutropenic BALB/cAnNCr mouse; type: functional
In short: (§2)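 Same neutropenic murine pneumonia model, with 24-h lung log10 CFU change (5 mice per group; 1–25 mg/kg s.c., 1–5 times daily). […] ED50, ED80 and stasis exposures were taken from a sigmoid Emax fit for each isolate.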

[3] = fT>MIC required for 50% inhibition of community acquired Staphylococcus aureus 146 infection in neutropenic BALB/cAnNCr mouse; type: functional
[4] = fT>MIC required for 50% inhibition of hospital acquired Staphylococcus aureus 152 infection in neutropenic BALB/cAnNCr mouse; type: functional
[5] = fT>MIC required for 50% inhibition of methicillin-susceptible Staphylococcus aureus 25923 infection in neutropenic BALB/cAnNCr mouse; type: functional
[6] = fT>MIC required for 80% inhibition of community acquired methicillin-resistant Staphylococcus aureus 147 infection in neutropenic BALB/cAnNCr mouse; type: functional; in short: as §2
[7] = fT>MIC required for 80% inhibition of community acquired methicillin-resistant Staphylococcus aureus 146 infection in neutropenic BALB/cAnNCr mouse; type: functional; in short: as §2
[8] = fT>MIC required for 80% inhibition of methicillin-susceptible Staphylococcus aureus 25923 infection in neutropenic BALB/cAnNCr mouse; type: functional
[9] = fCmax/MIC in neutropenic BALB/cAnNCr mouse plasma infected with Staphylococcus aureus at 1 to 25 mg/kg, sc administered 1 to 5 times/day after 24 hrs by HPLC; type: functional; conditions: route subcutaneous
In short: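 Exposure indices used free plasma drug, correcting with 19% mouse protein binding supplied by the sponsor. The regimens were s.c. 1–25 mg/kg given 1–5 times daily for 24 h to neutropenic mice with S. aureus pneumonia. MICs were determined in triplicate by CLSI broth microdilution. PK came from the single-dose HPLC study.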

[10] = Elimination clearance in neutropenic BALB/cAnNCr mouse infected with Staphylococcus aureus at 25 mg/kg, sc administered as single dose after 6 hrs of infection; type: ADME, organism-based; design: dose 25 mg/kg, route subcutaneous; conditions: in vivo
In short: (§3)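 Neutropenic female mice (cyclophosphamide i.p. 250 mg/kg day −4, 100 mg/kg day −1) with HA-MRSA 56 pneumonia (oral inoculum, 10^7 CFU/ml in 3% mucin). Single s.c. dose in sterile water. Plasma by intracardiac puncture at 0.25–4 h, six mice per time point, stabilized with citric acid. Assayed by validated HPLC (LOQ 0.01 µg/ml). Parameters from one-compartment analysis.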

[11] = Elimination half life in neutropenic BALB/cAnNCr mouse infected with Staphylococcus aureus at 25 mg/kg, sc administered as single dose after 6 hrs of infection; type: ADME, organism-based; design: dose 25 mg/kg, route subcutaneous; conditions: in vivo; in short: as §3
[12] = Elimination half life in neutropenic BALB/cAnNCr mouse infected with Staphylococcus aureus at 10 mg/kg, sc administered as single dose after 6 hrs of infection; type: ADME, organism-based; design: dose 10 mg/kg, route subcutaneous; conditions: in vivo; in short: as §3
[13] = Elimination half life in neutropenic BALB/cAnNCr mouse infected with Staphylococcus aureus at 1 mg/kg, sc administered as single dose after 6 hrs of infection; type: ADME, organism-based; design: dose 1 mg/kg, route subcutaneous; conditions: in vivo; in short: as §3
Mus musculus = assay: Volume of distribution in neutropenic BALB/cAnNCr mouse infected with Staphylococcus aureus at 1 mg/kg, sc administered as single dose after 6 hrs of infection; type: ADME, organism-based; design: dose 1 mg/kg, route subcutaneous; conditions: in vivo; in short: as §3
[14] = AUC (0 to infinity) in neutropenic BALB/cAnNCr mouse infected with Staphylococcus aureus at 2.5 mg/kg, sc administered as single dose after 6 hrs of infection; type: ADME, organism-based; design: time infinity, dose 2.5 mg/kg, route subcutaneous; conditions: plasma
In short: (§4)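 Female BALB/cAnNCr mice (7-9 weeks, 15-22 g) made neutropenic with cyclophosphamide, 250 mg/kg i.p. on day -4 and 100 mg/kg i.p. on day -1. Infected by oral aspiration of HA-MRSA 56 (10^7 CFU/ml in 3% mucin/saline). Single s.c. dose in sterile water given 6 h post-challenge. Plasma (EDTA, citric acid-stabilized) taken at 0.25-4 h, six mice per time point. Assayed by validated HPLC (LOQ 0.01 µg/ml); one-compartment analysis.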

[15] = AUC (0 to infinity) in neutropenic BALB/cAnNCr mouse infected with Staphylococcus aureus at 1 mg/kg, sc administered as single dose after 6 hrs of infection; type: ADME, organism-based; design: time infinity, dose 1 mg/kg, route subcutaneous; conditions: plasma; in short: as §3
[16] = Tmax in neutropenic BALB/cAnNCr mouse infected with Staphylococcus aureus at 25 mg/kg, sc administered as single dose after 6 hrs of infection; type: ADME, organism-based; design: dose 25 mg/kg, route subcutaneous; conditions: in vivo; in short: as §3
[17] = Tmax in neutropenic BALB/cAnNCr mouse infected with Staphylococcus aureus at 2.5 mg/kg, sc administered as single dose after 6 hrs of infection; type: ADME, organism-based; design: dose 2.5 mg/kg, route subcutaneous; conditions: in vivo; in short: as §4
[18] = Cmax in neutropenic BALB/cAnNCr mouse infected with Staphylococcus aureus at 2.5 mg/kg, sc administered as single dose after 6 hrs of infection; type: ADME, organism-based; design: dose 2.5 mg/kg, route subcutaneous; conditions: in vivo; in short: as §4
[19] = Cmax in neutropenic BALB/cAnNCr mouse infected with Staphylococcus aureus at 1 mg/kg, sc administered as single dose after 6 hrs of infection; type: ADME, organism-based; design: dose 1 mg/kg, route subcutaneous; conditions: in vivo; in short: as §3
Staphylococcus aureus [20] = assay: Antimicrobial activity against hospital acquired methicillin-resistant Staphylococcus aureus 152 by broth microdilution method; type: functional
In short: (§5)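 Broth microdilution run in triplicate following CLSI guidelines. Isolates were stored at –80°C in double-strength skim milk and subcultured twice on Trypticase soy agar with 5% sheep blood before testing.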

Staphylococcus aureus [21] = assay: Antimicrobial activity against hospital acquired methicillin-resistant Staphylococcus aureus 149 by broth microdilution method; type: functional; in short: as §5
Staphylococcus aureus [22] = assay: Antimicrobial activity against hospital acquired methicillin-resistant Staphylococcus aureus 56 by broth microdilution method; type: functional; in short: as §5
Staphylococcus aureus [23] = assay: Antimicrobial activity against community acquired methicillin-resistant Staphylococcus aureus 147 by broth microdilution method; type: functional; in short: as §5
Staphylococcus aureus [24] = assay: Antimicrobial activity against community acquired methicillin-resistant Staphylococcus aureus 144 by broth microdilution method; type: functional; in short: as §5
Staphylococcus aureus [25] = assay: Antimicrobial activity against hospital acquired methicillin-resistant Staphylococcus aureus 149 infected in BALB/cAnNCr mouse assessed as decrease in bacterial density in lungs at 1 to 25 mg/kg, sc administered as 1 to 5 times/day after 24 hrs […] relative to control; type: functional; conditions: route subcutaneous; in short: as §1
[26] = fCmax/MIC required for 50% inhibition of Staphylococcus aureus infection in neutropenic BALB/cAnNCr mouse; type: functional
[27] = fAUC/MIC required for 80% inhibition of Staphylococcus aureus infection in neutropenic BALB/cAnNCr mouse; type: functional
[28] = fAUC/MIC required for 50% inhibition of Staphylococcus aureus infection in neutropenic BALB/cAnNCr mouse; type: functional

## Nc1nc(/C(=N/O)C(=O)N[C@@H]2C(=O)N3C(C(=O)O)=C(/C=C4\CCN([C@@H]5CCNC5)C4=O)CS[C@H]23)ns1 [CEFTOBIPROLE]
Staphylococcus aureus [1]
  log10cfu: 3.9
[2]
  fT>MIC: 13.1%
[3]
  fT>MIC: 5.5%
[4]
  fT>MIC: 14%
[5]
  fT>MIC: 8.1%
[6]
  fT>MIC: 21.6%
[7]
  fT>MIC: 6%
[8]
  fT>MIC: 10.2%
[9]
  fCmax/MIC: 1
[10]
  CL/F: 11.8 mL/min/kg
[11]
  half-life: 24 min
[12]
  half-life: 25.2 min
[13]
  half-life: 15 min
Mus musculus
  Vd: 0.19 L/kg
[14]
  AUC(0-inf): 2570 ng·h/mL
[15]
  AUC(0-inf): 1840 ng·h/mL
[16]
  Tmax: 28.2 min
[17]
  Tmax: 24.6 min
[18]
  Cmax: 2910 ng/mL
[19]
  Cmax: 1740 ng/mL
Staphylococcus aureus [20]
  MIC: 0.5 µg/mL (≈ 0.935 µM)
Staphylococcus aureus [21]
  MIC: 1 µg/mL (≈ 1.87 µM)
Staphylococcus aureus [22]
  MIC: 1 µg/mL (≈ 1.87 µM)
Staphylococcus aureus [23]
  MIC: 1 µg/mL (≈ 1.87 µM)
Staphylococcus aureus [24]
  MIC: 1 µg/mL (≈ 1.87 µM)
Staphylococcus aureus [25]
  log10cfu: 4.1
[26]
  fCmax/MIC: 2
[27]
  fAUC/MIC: 3
[28]
  fAUC/MIC: 3
